Measured values: ChEMBL document CHEMBL1130284, “Analogues of N alpha-(4-amino-4-deoxypteroyl)-N delta-hemiphthaloyl-L-ornithine (PT523) modified in the side chain: synthesis and biological evaluation” (J Med Chem, 1997)
One block for each molecule: values may come before it.

Columns and labels:
A549 = experiment: In vitro antitumor activity against A549 human non-small lung carcinoma cells containing 10% fetal bovine serum; assay type: functional, cell-based
Method in brief: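 Cells plated at 2000-3000/well in RPMI with 10% fetal bovine serum and left to adhere for 24 h at 37 °C in humidified 5% CO2. Drug (0.1-1000 nM) then added for a further 72 h of continuous exposure. Sulforhodamine B staining read-out. Growth taken as % of untreated controls and plotted against log drug concentration to give IC50.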

SCC-25 = experiment: In vitro antitumor activity against SCC25 human head and neck squamous carcinoma cells containing 10% fetal bovine serum; assay type: functional, cell-based
Method in brief: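 Clonogenic assay. Cells kept in Dulbecco's MEM with 10% FBS and hydrocortisone (400 µg/L). Exponential-phase cells preincubated without drug for 48 h, exposed to 0.01-5000 nM for 72 h, then replated in fresh medium. After 14 days, colonies of ≥5 cells stained with crystal violet and counted. Survival taken as % of untreated controls and IC50 estimated from a log-log plot. Replicate plates, at least three separate days.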

[1] = target: T1, Dihydrofolate reductase (Homo sapiens) (UniProt P00374)
T1 sequence (whole entry): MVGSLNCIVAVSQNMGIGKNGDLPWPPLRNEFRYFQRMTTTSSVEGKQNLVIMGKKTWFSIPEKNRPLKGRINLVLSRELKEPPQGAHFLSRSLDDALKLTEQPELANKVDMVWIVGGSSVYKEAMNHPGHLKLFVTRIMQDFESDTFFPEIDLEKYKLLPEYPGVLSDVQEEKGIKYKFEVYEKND

786-0 = experiment: The IC50 value was measured on 786-0 cell line in ovarian tumor t; assay type: functional, cell-based; conditions: Homo sapiens, in the assay text read “renal” for “ovarian”
Method in brief: (§1)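 Standard NCI cell-line panel protocol. Cells plated in 96-well format and treated continuously with drug for 48 h. Total protein stained with Sulforhodamine B and IC50 derived.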

ACHN = experiment: The IC50 value was measured on ACHN cell line in renal tumor type.; assay type: functional, cell-based; conditions: Homo sapiens; method in brief: as §1
DU-145 = experiment: The IC50 value was measured on DU-145 cell line in prostate tumor type.; assay type: functional, cell-based; conditions: Homo sapiens; method in brief: as §1
EKVX = experiment: The IC50 value was measured on EKVX cell line in NSCL tumor type.; assay type: functional, cell-based; conditions: Homo sapiens; method in brief: as §1
HCT-116 = experiment: The IC50 value was measured on HCT116 cell line in colon tumor type.; assay type: functional, cell-based; conditions: Homo sapiens; method in brief: as §1
HT-29 = experiment: The IC50 value was measured on HT-29 cell line in colon tumor type.; assay type: functional, cell-based; conditions: Homo sapiens; method in brief: as §1
KM12 = experiment: The IC50 value was measured on KM-12 cell line in colon tumor type.; assay type: functional, cell-based; conditions: Homo sapiens; method in brief: as §1
NCI/ADR-RES = experiment: The IC50 value was measured on MCF7-ADR cell line in breast tumor type.; assay type: functional, cell-based; conditions: Homo sapiens; method in brief: as §1
LOX IMVI = experiment: The IC50 value was measured on LOX IMVI cell line in melanoma tumor ty; assay type: functional, cell-based; conditions: Homo sapiens; method in brief: as §1
MCF7 = experiment: The IC50 value was measured on MCF-7 cell line in breast tumor type; assay type: functional, cell-based; conditions: Homo sapiens; method in brief: as §1
Malme-3M = experiment: The IC50 value was measured on MALME-3M cell line in melanoma tumor type; assay type: functional, cell-based; conditions: Homo sapiens; method in brief: as §1
NCI-H23 = experiment: The IC50 value was measured on NCl-H23 cell line in NSCL tumor type.; assay type: functional, cell-based; conditions: Homo sapiens; method in brief: as §1
NCI-H460 = experiment: The IC50 value was measured on NCl-H460 cell line in NSCL tumor type; assay type: functional, cell-based; conditions: Homo sapiens; method in brief: as §1
NCI-H522 = experiment: The IC50 value was measured on NCl-H522 cell line in NSCL tumor type.; assay type: functional, cell-based; conditions: Homo sapiens; method in brief: as §1
OVCAR-3 = experiment: The IC50 value was measured on OVCAR-3 cell line in ovarian tumor t; assay type: functional, cell-based; conditions: Homo sapiens; method in brief: as §1
OVCAR-8 = experiment: The IC50 value was measured on OVCAR-8 cell line in ovarian tumor type.; assay type: functional, cell-based; conditions: Homo sapiens; method in brief: as §1
OVCAR-5 = experiment: The IC50 value was measured on OVCAR-5 cell line in ovarian tumor type.; assay type: functional, cell-based; conditions: Homo sapiens; method in brief: as §1
PC-3 = experiment: The IC50 value was measured on PC-3 cell line in prostate tumor type.; assay type: functional, cell-based; conditions: Homo sapiens; method in brief: as §1
SF-268 = experiment: The IC50 value was measured on SF-268 cell line in CNS tumor type.; assay type: functional, cell-based; conditions: Homo sapiens; method in brief: as §1
SW-620 = experiment: The IC50 value was measured on SW-620 cell line in colon tumor type.; assay type: functional, cell-based; conditions: Homo sapiens; method in brief: as §1
SF-539 = experiment: The IC50 value was measured on SF-539 cell line in CNS tumor type.; assay type: functional, cell-based; conditions: Homo sapiens; method in brief: as §1
SK-MEL-28 = experiment: The IC50 value was measured on SKMEL-28 cell line in melanoma tumor type.; assay type: functional, cell-based; conditions: Homo sapiens; method in brief: as §1
SNB-75 = experiment: The IC50 value was measured on SNB-75 cell line in CNS tumor type.; assay type: functional, cell-based; conditions: Homo sapiens; method in brief: as §1
SK-MEL-5 = experiment: The IC50 value was measured on SK-MEL-5 cell line in melanoma tumor type.; assay type: functional, cell-based; conditions: Homo sapiens; method in brief: as §1
UO-31 = experiment: The IC50 value was measured on UO-31 cell line in renal tumor type.; assay type: functional, cell-based; conditions: Homo sapiens; method in brief: as §1
UACC-62 = experiment: The IC50 value was measured on UACC-62 cell line in melanoma tumor type.; assay type: functional, cell-based; conditions: Homo sapiens; method in brief: as §1
HCT-15 = experiment: The IC50 value was measured on HCT-15 cell line in colon tumor type.; assay type: functional, cell-based; conditions: Homo sapiens; method in brief: as §1
Mus musculus [2] = experiment: Tumor growth delay of subcutaneously implanted SCC-VII squamous cell carcinoma in mice; conditions: route subcutaneous
Mus musculus [3] = experiment: Tumor size of subcutaneously implanted SCC-VII squamous cell carcinoma in mice on day 0; conditions: route subcutaneous
Mus musculus [4] = experiment: Tumor size of subcutaneously implanted SCC-VII squamous cell carcinoma in mice on day 7; conditions: route subcutaneous
Mus musculus [5] = experiment: Time to reach 10 mm Tumor size of subcutaneously implanted SCC-VII squamous cell carcinoma in mice; conditions: route subcutaneous

- IC50 (A549): 45 nM
- IC50 (SCC-25): 2.9 nM
- IC50/[E] (nM milliunit-1) [1]: 2.2
Compound: Nc1nc(N)c2nc(CNc3ccc(C(=O)NC(CCCNC(=O)c4cccc(C(=O)O)c4)C(=O)O)cc3)cnc2n1 (stereo not given)

- IC50 (A549): 23 nM
- IC50/[E] (nM milliunit-1) [1]: 3.5
Compound: Nc1nc(N)c2nc(CNc3ccc(C(=O)NC(CNC(=O)c4ccccc4C(=O)O)C(=O)O)cc3)cnc2n1 (stereo not given)

- IC50 (SCC-25): 18 nM
- IC50/[E] (nM milliunit-1) [1]: 2.4
Compound: Nc1nc(N)c2nc(CNc3ccc(C(=O)NC(CCCNC(=O)c4cc(Cl)c(Cl)cc4C(=O)O)C(=O)O)cc3)cnc2n1 (stereo not given)

- IC50 (786-0): 9.2 nM
- IC50 (A549): 22 nM
- IC50 (ACHN): 45 nM
- IC50 (DU-145): 34 nM
- IC50 (EKVX): 21 nM
- IC50 (HCT-116): 5 nM
- IC50 (HT-29): 9.8 nM
- IC50 (KM12): > 1000 nM
- IC50 (NCI/ADR-RES): > 1000 nM
- IC50 (LOX IMVI): 4.4 nM
- IC50 (MCF7): > 1000 nM
- IC50 (Malme-3M): > 1000 nM
- IC50 (NCI-H23): 32 nM
- IC50 (NCI-H460): 14 nM
- IC50 (NCI-H522): > 1000 nM
- IC50 (OVCAR-3): > 1000 nM
- IC50 (OVCAR-8): 8.1 nM
- IC50 (OVCAR-5): 86 nM
- IC50 (PC-3): 6.7 nM
- IC50 (SF-268): > 100 nM
- IC50 (SW-620): 6.3 nM
- IC50 (SF-539): 57 nM
- IC50 (SK-MEL-28): > 1000 nM
- IC50 (SNB-75): > 1000 nM
- IC50 (SK-MEL-5): 85 nM
- IC50 (UO-31): 8 nM
- IC50 (UACC-62): 12 nM
- IC50 (HCT-15): 7.2 nM
- IC50/[E] (nM milliunit-1) [1]: 2.5
Compound: Nc1nc(N)c2nc(CNc3ccc(C(=O)NC(CCNC(=O)c4ccccc4C(=O)O)C(=O)O)cc3)cnc2n1 (stereo not given)
- TGD (Mus musculus [2]): 2.6 days
- Tumor size (Mus musculus [3]): 1.1 mm
- Tumor size (Mus musculus [4]): 5.1 mm
- Time (Mus musculus [5]): 9.8 days
